From ChEMBL document CHEMBL3817728, “Synthesis, Evaluation, and Mechanism Study of Novel Indole-Chalcone Derivatives Exerting Effective Antitumor Activity Through Microtubule Destabilization in Vitro and in Vivo” (J Med Chem, 2016)
Calls of active or inactive are those of the source. The calls are words filed in the database; no cut-off is given here.

Experiments:
[1] = Metabolic stability in Sprague-Dawley rat liver microsomes assessed as compound remaining at 180 mins in presence of NADPH regenerating system by HPLC method; format: ADME; details: read-out: Stability
In short: (§1)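 Rat liver microsomes incubated with compound at 37 ℃ for indicated times in buffer containing NADPH regenerating system; residual parent determined by HPLC.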

[2] = system: HeLa; test: Cytotoxicity against human HeLa cells assessed as cell viability after 48 hrs by MTT assay; format: functional, cell-based
In short: (§2)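 Cancer cell lines treated with compound for 48 h, and viability read by MTT assay. IC50 given as mean ± SD from at least three independent experiments.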

[3] = Cytotoxicity against human MCF7/DX cells assessed as growth inhibition after 48 hrs by MTT assay; format: functional, cell-based
In short: (§3)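 Drug-resistant lines were tested by a 48 h MTT viability assay. IC50 was derived from dose-response curves and reported as mean ± SE of at least three independent experiments.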

[4] = system: A549; test: Cell cycle arrest in human A549 cells assessed as decrease in cell level at G1 phase at 1 to 10 nM after 24 to 48 hrs by propidium iodide staining-based flow cytometric analysis; format: functional
In short: (§4)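 A549 cells exposed to compound for 24, 48 or 72 h, then trypsinized and harvested. DNA stained with propidium iodide and analyzed by flow cytometry. Percentage of cells in each cell-cycle phase was quantified from the DNA histograms, with sub-G1 taken as the hypodiploid peak. Performed at least three times; representative experiments shown.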

[5] = target: T1, Tubulin (Sus scrofa) (UniProt P02554+P02550); test: Inhibition of [3H]-colchicine binding to porcine brain tubulin at 5 uM relative to control
In short: (§5)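 Competition with [3H]colchicine at 5 μM; test agents at 5 or 1 μM. Mean ± SD of at least three independent experiments.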

[6] = system: A549; test: Induction of apoptosis in human A549 cells assessed as necrotic cells at 10 nM after 48 hrs by annexin V-FITC/propidium iodide staining-based flow cytometric method (reference value: 0.01%); format: functional
[7] = system: A549; test: Induction of apoptosis in human A549 cells assessed as necrotic cells at 3 nM after 24 hrs by annexin V-FITC/propidium iodide staining-based flow cytometric method (reference value: 0.03%); format: functional
[8] = system: A549; test: Cytotoxicity against human A549 cells assessed as cell viability after 48 hrs by MTT assay; format: functional, cell-based; details: A549, 48 h; in short: as §2
[9] = system: HUVEC; test: Cytotoxicity against quiescent HUVEC assessed as growth inhibition after 48 hrs in presence of 0.5% fetal calf serum and absence of growth factor by MTT assay; format: cell-based; details: Homo sapiens
In short: (§6)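 Non-tumorigenic cells given 48 h compound exposure, and viability read by MTT. IC50 is mean ± SE from dose-response curves of at least three independent experiments. HUVECs were kept quiescent in endothelial cell medium with 0.5% fetal calf serum and no growth factor.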

[10] = system: A549; test: Disruption of microtubule network in human A549 cells assessed as multinucleation at 10 nM after 24 hrs by Hoechst 33342 staining-based laser scanning confocal microscopic analysis; format: cell-based
In short: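 A549 cells plated in confocal dishes and incubated with compound for 24 h. Cells were then fixed and stained, and microtubule and spindle organization was imaged by laser confocal microscopy. Experiments done five times; representative results shown.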

[11] = system: A549; test: Induction of apoptosis in human A549 cells assessed as early apoptotic cells at 1 nM after 24 hrs by annexin V-FITC/propidium iodide staining-based flow cytometric method (reference value: 1.07%); format: functional
[12] = system: A549; test: Disruption of mitochondrial membrane potential in human A549 cells assessed as green fluorescence intensity at 10 nM after 24 hrs by JC1 staining-based flow cytometric method (reference value: 0.02%); format: functional
[13] = system: MCF7; test: Resistance index, ratio of IC50 for human MCF7/DX cells to IC50 for human MCF7 cells; format: functional
[14] = system: A549; test: Antitumor activity against human A549 cells xenografted in BALB/c nude mouse assessed as tumor growth inhibition at 30 mg/kg, ip administered every other day for 1 month measured every other day post dose relative to vehicle-treated control; format: functional; details: read-out: TGI
[15] = system: A549; test: Disruption of mitochondrial membrane potential in human A549 cells assessed as red fluorescence intensity at 1 nM after 24 hrs by JC1 staining-based flow cytometric method (reference value: 99.2%); format: functional
[16] = Cytotoxicity against human HCT8/VCT cells assessed as growth inhibition after 48 hrs by MTT assay; format: functional, cell-based; in short: as §3
[17] = system: A549; test: Induction of apoptosis in human A549 cells assessed as late apoptotic cells at 1 nM after 24 hrs by annexin V-FITC/propidium iodide staining-based flow cytometric method (reference value: 0.01%); format: functional
[18] = system: A549; test: Cell cycle arrest in human A549 cells assessed as accumulation at sub-G1 phase at 3 to 10 nM after 24 to 72 hrs by propidium iodide staining-based flow cytometric analysis; format: functional; in short: as §4
[19] = system: A2780; test: Resistance index, ratio of IC50 for human A2780/TAX cells to IC50 for human A2780 cells; format: functional
[20] = system: A549; test: Induction of apoptosis in human A549 cells assessed as viable cells at 3 nM after 48 hrs by annexin V-FITC/propidium iodide staining-based flow cytometric method (reference value: 98.1%); format: functional; details: A549, 48 h, read-out: Activity
In short: (§7)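 A549 cells exposed 24 h or 48 h at indicated concentrations, then trypsinized, harvested and stained with Annexin V-FITC and PI; flow cytometry quadrants scored as necrotic (upper left), late apoptotic (upper right), live (bottom left) and early apoptotic (bottom right). Five independent experiments, representative shown.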

[21] = target: T1, Tubulin (Sus scrofa); test: Inhibition of [3H]-colchicine binding to porcine brain tubulin at 1 uM relative to control; in short: as §5
[22] = system: A2780; test: Cytotoxicity against human A2780 cells assessed as cell viability after 48 hrs by MTT assay; format: functional, cell-based; details: A2780, 48 h; in short: as §2
[23] = system: A549; test: Induction of apoptosis in human A549 cells assessed as viable cells at 1 nM after 48 hrs by annexin V-FITC/propidium iodide staining-based flow cytometric method (reference value: 98.1%); format: functional; details: A549, 48 h, read-out: Activity; in short: as §7
[24] = Metabolic stability in Sprague-Dawley rat liver microsomes assessed as compound remaining at 120 mins in presence of NADPH regenerating system by HPLC method; format: ADME; details: read-out: Stability; in short: as §1
[25] = Metabolic stability in Sprague-Dawley rat liver microsomes assessed as compound remaining at 150 mins in presence of NADPH regenerating system by HPLC method; format: ADME; details: read-out: Stability; in short: as §1
[26] = Metabolic stability in Sprague-Dawley rat liver microsomes assessed as compound remaining at 30 mins in presence of NADPH regenerating system by HPLC method; format: ADME; details: read-out: Stability
In short: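 Test compound incubated with rat liver microsomes at 37 ℃ in buffer containing an NADPH regenerating system for the stated time. Remaining parent compound was quantified by HPLC.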

[27] = system: A549; test: Induction of apoptosis in human A549 cells assessed as viable cells at 10 nM after 24 hrs by annexin V-FITC/propidium iodide staining-based flow cytometric method (reference value: 98.9%); format: functional; details: A549, 24 h, read-out: Activity; in short: as §7
[28] = system: A549; test: Induction of apoptosis in human A549 cells assessed as necrotic cells at 1 nM after 24 hrs by annexin V-FITC/propidium iodide staining-based flow cytometric method (reference value: 0.03%); format: functional
[29] = Cytotoxicity against human MCF10A cells assessed as growth inhibition after 48 hrs by MTT assay; format: cell-based; details: MCF-10A; in short: as §6
[30] = system: BJ; test: Cytotoxicity against human BJ cells assessed as growth inhibition after 48 hrs by MTT assay; format: cell-based; in short: as §6

T1 sequence (P02550 whole entry, looked up): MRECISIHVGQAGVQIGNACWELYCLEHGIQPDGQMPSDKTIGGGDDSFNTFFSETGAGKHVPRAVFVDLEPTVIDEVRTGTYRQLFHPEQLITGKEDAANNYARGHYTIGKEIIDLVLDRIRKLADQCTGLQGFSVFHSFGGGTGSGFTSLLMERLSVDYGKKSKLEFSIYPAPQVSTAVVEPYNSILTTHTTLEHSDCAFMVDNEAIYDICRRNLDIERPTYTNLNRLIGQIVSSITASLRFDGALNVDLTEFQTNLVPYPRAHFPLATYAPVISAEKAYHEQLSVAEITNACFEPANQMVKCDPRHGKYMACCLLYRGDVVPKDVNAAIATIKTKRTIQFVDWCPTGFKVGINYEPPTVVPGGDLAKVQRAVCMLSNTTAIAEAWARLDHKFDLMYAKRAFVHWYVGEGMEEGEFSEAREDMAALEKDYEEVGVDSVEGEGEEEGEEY
T1 sequence (P02554 whole entry, looked up): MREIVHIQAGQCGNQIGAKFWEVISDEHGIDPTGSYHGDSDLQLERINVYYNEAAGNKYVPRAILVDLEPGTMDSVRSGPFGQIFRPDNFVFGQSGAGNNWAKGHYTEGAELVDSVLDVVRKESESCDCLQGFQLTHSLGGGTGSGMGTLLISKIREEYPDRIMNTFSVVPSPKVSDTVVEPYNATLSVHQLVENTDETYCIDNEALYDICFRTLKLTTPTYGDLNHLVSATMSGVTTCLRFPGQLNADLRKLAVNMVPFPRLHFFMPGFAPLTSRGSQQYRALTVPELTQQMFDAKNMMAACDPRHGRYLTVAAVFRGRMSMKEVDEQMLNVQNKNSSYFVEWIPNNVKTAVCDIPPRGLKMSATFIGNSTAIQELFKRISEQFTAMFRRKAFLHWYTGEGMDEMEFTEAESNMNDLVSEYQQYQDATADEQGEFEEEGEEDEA

remaining at 3 h [1]: 42.4%
inhibition [5]: 96%
inhibition [21]: 82%
remaining at 2 h [24]: 66.3%
remaining at 2.5 h [25]: 54.1%
remaining at 0.5 h [26]: 85.6%
SMILES: COc1ccc2c(/C=C(\C)C(=O)c3cc(OC)c(OC)c(OC)c3)c[nH]c2c1
IC50 [2]: 7 nM
IC50 [3]: 9 nM
Activity [4]: Active
Activity [6]: 8.38%
Activity [7]: 1.07%
IC50 [8]: 3 nM
IC50 [9]: 163 nM
Activity [10]: Active
Activity [11]: 12.8%
Activity [12]: 57.2%
Ratio IC50 [13]: 1.5
inhibition in vivo at 30 mg/kg [14]: 66.1%
Activity [15]: 97.2%
IC50 [16]: 5 nM
Activity [17]: 2.12%
Activity [18]: Active
Ratio IC50 [19]: 12.4
viability at 0.003 µM [20]: 33.9%
IC50 [22]: 8 nM
viability at 0.001 µM [23]: 66.8%
viability at 0.01 µM [27]: 60.4%
Activity [28]: 1.45%
IC50 [29]: 2670 nM
IC50 [30]: 8920 nM
